From PubChem BioAssay
This is a sample that favours compounds with a hit; in the whole collection about 1.5% have one here.
APJ ag – activates the human apelin receptor APJ | P35414 | CHO-K1 APJ PathHunter beta-arrestin, luminescence; 0% DMSO wells, 100% apelin | activation, % at 20 µM | 330,000 compounds, 0.11% hits;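 active means activation more than six SD over the plate average, tested at 20 µM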;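 further: 0% = DMSO alone and 100% = apelin-13 at 10 nM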
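Test system – PathHunter CHO-K1 APJ (AGTRL-1) beta-arrestin reporter cells · Input – 1000 cells/well · Compound – single test compound dose, 20 µM final, 1% DMSO · Times – compound stimulation 90 min at 25 °C, detection 60 min · Technique – beta-gal luminescence · Read-out basis – APJ–arrestin association signal · Control set – negative DMSO alone, positive Apelin-13 at 10 nM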
EBI2 antag – antagonists of human EBI2 receptor; P32249; EBI2 beta-arrestin recruitment, luminescence, 7a,25-OHC stimulated; inhibition, % at 5 µM; 360,000 compounds, 0.81% hits; in the data active means inhibition above about 38%;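 further: enzyme fragment complementation signal reports receptor beta-arrestin coupling in cells; 0% = agonist plus DMSO wells and 100% = wells without agonist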
CXCR6 inh – blocks human CXCR6 beta-arrestin recruitment | 360,000 compounds, 0.36% hits | inhibition, % at 20 µM | CHO-K1 PathHunter CXCR6 beta-arrestin, luminescence; in the data active means inhibition above about 34%, passing the limit was not always enough;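 further: antagonist mode with CXCL16 agonist at 10 nM final; 0% = 10 nM CXCL16 with DMSO and 100% = unstimulated wells without agonist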
Target sequence (O00574 whole entry, looked up): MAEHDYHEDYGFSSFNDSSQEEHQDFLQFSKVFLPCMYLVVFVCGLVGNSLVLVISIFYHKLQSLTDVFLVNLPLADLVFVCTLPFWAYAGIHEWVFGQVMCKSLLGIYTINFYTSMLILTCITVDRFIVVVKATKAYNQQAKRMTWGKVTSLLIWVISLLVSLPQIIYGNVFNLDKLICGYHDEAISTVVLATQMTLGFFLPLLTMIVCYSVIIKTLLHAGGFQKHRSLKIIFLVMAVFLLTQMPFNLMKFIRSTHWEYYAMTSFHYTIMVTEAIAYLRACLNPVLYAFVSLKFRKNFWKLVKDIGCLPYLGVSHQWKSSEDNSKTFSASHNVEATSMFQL
CCR6 antag – blocks CCL20-driven beta-arrestin recruitment at human CCR6. CHO-K1 CCR6 PathHunter beta-arrestin, luminescence, CCL20-stimulated. inhibition, % at 20 µM. 340,000 compounds, 0.49% hits;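 active means compounds whose inhibition of the agonist-driven luminescence signal at 20 µM reaches about 50%, limit read from the data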;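 further: cells stimulated with CCL20 at 14 nM final; plate controls were DMSO with CCL20 for no effect and DMSO without agonist for full effect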
Target sequence (P51684 whole entry, looked up): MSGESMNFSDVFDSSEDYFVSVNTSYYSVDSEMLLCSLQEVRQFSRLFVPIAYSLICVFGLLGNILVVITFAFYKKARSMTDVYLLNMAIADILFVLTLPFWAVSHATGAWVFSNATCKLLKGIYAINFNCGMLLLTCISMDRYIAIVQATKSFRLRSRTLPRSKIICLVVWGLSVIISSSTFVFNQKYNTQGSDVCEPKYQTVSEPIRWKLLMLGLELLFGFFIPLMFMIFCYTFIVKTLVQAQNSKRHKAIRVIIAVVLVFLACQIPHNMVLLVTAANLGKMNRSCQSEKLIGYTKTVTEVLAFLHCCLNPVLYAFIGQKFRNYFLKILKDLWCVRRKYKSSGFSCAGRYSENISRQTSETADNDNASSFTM
APJ antagonist – antagonists of human APJ apelin receptor | P35414 | CHO-K1 APJ beta-arrestin complementation, luminescence | inhibition, % at 20 µM | 330,000 compounds, 0.32% hits;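 active means inhibition above about 40% at 20 µM, limit read from the data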;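 further: cells challenged with 10 nM apelin-13 agonist together with compound; plate controls were apelin-13 plus DMSO wells for no effect and DMSO wells lacking apelin-13 for full effect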
EBI2 antag conf – EBI2 (human) antagonism, single concentration confirmation; shares compounds with EBI2 antag; EBI2 beta-arrestin luminescence, 7a,25-OHC antagonism; inhibition, % at 5 µM; 2,400 compounds, 29% hits;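 active means inhibition of at least 50%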
EBI2 agonist – EBI2 agonism counter-screen; shares compounds with EBI2 antag; EBI2-expressing cells, agonist mode, luminescence, 60 min; 0% vehicle, 100% 7α,25-dihydroxycholesterol control; activation, % at 5 µM; 2,400 tested, under 10 active; AID 652000;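 active means activation of at least 50%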
bGal counter – beta-galactosidase inhibition counter-screen; shares compounds with EBI2 antag; purified beta-galactosidase, luminescent Galacton Star, 15 min; inhibition, % at 5 µM; 2,400 compounds, 1% hits; AID 652176;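 active means replicate-average signal at least 3 plate SD below neutral wells, shown as high inhibition, flagging enzyme-inhibiting false positives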;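 further: 0% = DMSO wells with enzyme and 100% = wells lacking enzyme; higher means stronger loss of beta-gal luminescence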
Active calls of the source: *; · = no result given.

SMILES	APJ ag	EBI2 antag	CXCR6 inh	CCR6 antag	APJ antagonist	EBI2 antag conf	EBI2 agonist	bGal counter
COc1ccc(CCNC(=O)/C=C/c2cc(OC)c(OC)c(OC)c2)cc1OC	-2.8	37.5*	-1.8	8.2	8.1	18.0	1.0	10.9
O=C(CC1c2ccccc2C=C(c2ccsc2)N1c1ccc(-c2cccnc2)cc1)C1CC1 (configuration not stated)	·	19.1	8.0	·	·	·	·	·
C/C(=N\NC(=O)c1c[nH]c2ccccc12)c1ccccn1	5.1	7.2	-4.2	0.0	-40.1	·	·	·
CN(Cc1cccc(Cl)c1Cl)C(=O)c1cccc(S(=O)(=O)N2CCN(Cc3ccccc3)CC2)c1	3.0	53.5*	-3.6	8.3	-9.9	18.0	0.1	-14.2
CCCCNc1c(-c2cccc(-c3ccc(OC)cc3)c2)nc2cc(C)ccn12	7.3	-0.5	4.7	-13.6	-27.9	·	·	·
CC1(C(=O)NCc2ccccc2Br)CCN1Cc1csc2ccccc12 (configuration not stated)	·	61.4*	3.1	·	·	51.0*	1.7	-0.5
CSc1ccc(CNC(=O)C2CCC(=O)N(CCc3ccc(Cl)cc3)C2)cc1 (configuration not stated)	·	50.0*	1.3	·	·	21.1	-0.9	-17.9
O=C1N(c2ccccc2)c2ccccc2[C@]12C[C@H](O)CO2	·	-7.2	·	·	·	·	·	·
N#Cc1ccc(S(=O)(=O)N2CCCCC2c2cc(C(=O)NCc3ccccc3)no2)cc1 (configuration not stated)	·	4.0	-3.8	·	·	·	·	·
O=C1CC(=O)N(CCNc2ncc(C(F)(F)F)cc2Cl)C(=O)N1	3.4	6.7	5.5	5.8	1.0	·	·	·
CCc1ccc(C(O)c2ncc(-c3ccccc3OC)[nH]2)cc1 (configuration not stated)	·	-10.6	-8.6	·	·	·	·	·
COc1cccc(NC(=O)C2CCC(CNS(=O)(=O)c3cccs3)CC2)c1 (configuration not stated)	-4.9	47.1*	-0.9	1.4	14.1	29.5	0.6	-15.2
CN(C)S(=O)(=O)c1ccc2c(c1)C(=O)c1cc(S(=O)(=O)N(C)C)ccc1CC2	1.3	12.3	1.8	14.4	-5.0	·	·	·
Cc1ccc(Cl)cc1N1CCN(C(=O)Cc2c(C(=O)O)[nH]c3ccccc23)CC1	-2.9	5.6	1.2	0.2	11.3	·	·	·
Cn1c(NCc2ccco2)nc2c1c(=O)n(Cc1ccc(Cl)c(Cl)c1)c(=O)n2C	5.1	46.1*	9.6	-0.3	-7.7	35.0	0.1	6.3
COc1cccc(C(=O)Nc2ccc3c(c2)C(=O)N(CC2CCCO2)C3=O)c1 (configuration not stated)	7.0	13.6	-8.3	11.4	-26.0	·	·	·
COc1ccccc1N1CCN(C(=O)COc2ccc(C)cc2Br)CC1	-0.4	50.3*	5.2	-19.6	-7.9	16.3	-0.6	-11.2
O=C(c1cc(Br)c(Br)s1)N1CCN(C/C=C/c2ccccc2)CC1	1.6	65.0*	3.4	14.6	4.2	35.0	0.0	2.5
C[C@@H]1CN([C@H](C)CO)C(=O)c2cc(C#CC(C)(C)O)cnc2O[C@@H]1CN(C)C(=O)C1CC1	·	-5.3	7.6	·	·	·	·	·
CCOc1cccc(-c2nn(-c3ccccc3)cc2/C=C(/C#N)C(=O)NCCCn2ccnc2)c1	-0.6	39.9*	5.5	3.0	-8.5	14.2	0.9	8.2
CCCCC(C(=O)NC1CCCC1)N(C(=O)c1snc(C(N)=O)c1N)c1ccc(C)cc1 (configuration not stated)	2.2	50.0*	10.9	11.0	11.7	48.8	-0.3	5.5
Cc1cccc(C)c1N(CC(=O)Nc1cc(Cl)ccc1Oc1ccccc1)S(C)(=O)=O	-1.4	47.1*	4.6	12.2	16.3	11.6	-0.2	8.2
CC1(C(=O)NS(=O)(=O)C2CC2)CCN(C(=O)COc2ccc(Cl)cc2Cl)C1 (configuration not stated)	·	-5.1	1.0	·	·	·	·	·
CCS(=O)(=O)N1Cc2ccccc2CC1C(=O)NCCc1c[nH]c2ccccc12 (configuration not stated)	1.0	44.4*	16.1	5.2	0.0	18.1	0.6	2.5
O=[N+]([O-])c1ccc(N2CCC(=NOCc3ccc(Cl)cc3)CC2)cc1	-0.8	52.9*	-1.5	18.4	5.6	26.0	-0.8	-7.5
SMILES	APJ ag	EBI2 antag	CXCR6 inh	CCR6 antag	APJ antagonist	EBI2 antag conf	EBI2 agonist	bGal counter
CCOc1ccc(-c2c(C#N)c(N)nc3sc(C(=O)c4ccccc4)c(N)c23)cc1	-3.8	41.9*	14.2	7.8	5.3	20.1	0.8	4.4
CCc1nc2c(OCc3cccc(Cl)c3)cccn2c1N(C)C(=O)C1CC1	·	3.6	6.7	·	·	·	·	·
Cc1ccc(C(=O)CC(=O)c2ccccc2C)c(O)c1	-3.1	-8.8	20.4	28.7	5.7	·	·	·
COc1ccc(-c2cc3nc(-c4ccccc4)cc(N4CCN(C(C)=O)CC4)n3n2)cc1	·	45.6*	-0.1	·	·	48.0	0.9	3.1
Cc1cc2cc(CNC(=O)c3ccc(S(=O)(=O)N4CCCCC4)cc3)ccc2[nH]1	0.6	47.1*	-4.1	6.0	-18.7	36.4	1.2	7.6
COCCOc1ccc(C(F)(F)F)cc1NC(=O)COC(=O)Cc1c[nH]c2ccccc12	1.8	82.4*	-2.3	10.8	-0.2	33.6	1.4	4.3
Cc1ccc(C(=O)NCC(=O)N2CCCCCC2)cc1	1.3	1.2	7.9	0.4	7.0	·	·	·
CCOc1ccc(CCNC(=O)c2ccc(CS(=O)Cc3ccccc3Cl)o2)cc1 (configuration not stated)	-0.8	-1.6	-2.0	11.8	-2.2	·	·	·
O=C(/C=C/c1ccccc1)N1CCN(c2ccccn2)CC1	-2.9	88.0*	7.1	13.0	8.5	74.1*	1.0	2.2
O=C(COc1ccc(Cl)cc1Cl)N1CCCN(C(=O)COc2ccc(Cl)cc2Cl)CC1	-19.3	36.7	-1.8	-0.6	4.8	·	·	·
CC(C)(C)NC(=O)C(c1ccccc1F)n1c(=O)c(-c2cc3ccccc3[nH]2)nc2ccccc21 (configuration not stated)	·	10.3	·	·	·	·	·	·
O=[N+]([O-])c1ccc(NN=Cc2cc(Br)ccc2O)nc1	·	58.9*	32.2	66.7*	·	33.7	-0.7	13.1
O=[N+]([O-])c1ccc(C2CCCC/C2=N/O)c([N+](=O)[O-])c1 (configuration not stated)	-0.3	-4.3	1.9	2.7	-11.1	·	·	·
O=C(COc1cccc(Cl)c1)N/N=C\c1cc2ccccc2nc1Cl	0.8	52.6*	-5.6	-1.7	-6.0	42.1	-1.1	-9.8
O=C(Nc1nccs1)c1csc([C@H]2C[C@H](O)[C@@H](CO)O2)n1	·	-5.7	8.7	·	·	·	·	·
COc1ccccc1N1CCN(C(=O)COc2ccc(Cl)cc2)CC1	6.9	81.3*	-0.7	-0.3	16.8	51.8*	0.6	3.7
CCOC(=O)CC[C@H](NC(=O)Cn1cnc2c(NCc3ccccc3)ncnc21)C(=O)OCC	·	-8.5	-10.9	25.8	·	·	·	·
